ChEMBL document CHEMBL4342410, “Design and Discovery of N-(3-(2-(2-Hydroxyethoxy)-6-morpholinopyridin-4-yl)-4-methylphenyl)-2-(trifluoromethyl)isonicotinamide, a Selective, Efficacious, and Well-Tolerated RAF Inhibitor Targeting RAS Mutant Cancers: The Path to the Clinic” (J Med Chem, 2020)

Legend:
[1] = biological target: T1, Discoidin domain-containing receptor 2 (Homo sapiens) (UniProt Q16832); test: Binding affinity to wild-type human partial length DDR2 (V555 to E855 residues) expressed in mammalian expression system at 1 uM by Kinomescan method relative to control
T1 sequence (whole entry): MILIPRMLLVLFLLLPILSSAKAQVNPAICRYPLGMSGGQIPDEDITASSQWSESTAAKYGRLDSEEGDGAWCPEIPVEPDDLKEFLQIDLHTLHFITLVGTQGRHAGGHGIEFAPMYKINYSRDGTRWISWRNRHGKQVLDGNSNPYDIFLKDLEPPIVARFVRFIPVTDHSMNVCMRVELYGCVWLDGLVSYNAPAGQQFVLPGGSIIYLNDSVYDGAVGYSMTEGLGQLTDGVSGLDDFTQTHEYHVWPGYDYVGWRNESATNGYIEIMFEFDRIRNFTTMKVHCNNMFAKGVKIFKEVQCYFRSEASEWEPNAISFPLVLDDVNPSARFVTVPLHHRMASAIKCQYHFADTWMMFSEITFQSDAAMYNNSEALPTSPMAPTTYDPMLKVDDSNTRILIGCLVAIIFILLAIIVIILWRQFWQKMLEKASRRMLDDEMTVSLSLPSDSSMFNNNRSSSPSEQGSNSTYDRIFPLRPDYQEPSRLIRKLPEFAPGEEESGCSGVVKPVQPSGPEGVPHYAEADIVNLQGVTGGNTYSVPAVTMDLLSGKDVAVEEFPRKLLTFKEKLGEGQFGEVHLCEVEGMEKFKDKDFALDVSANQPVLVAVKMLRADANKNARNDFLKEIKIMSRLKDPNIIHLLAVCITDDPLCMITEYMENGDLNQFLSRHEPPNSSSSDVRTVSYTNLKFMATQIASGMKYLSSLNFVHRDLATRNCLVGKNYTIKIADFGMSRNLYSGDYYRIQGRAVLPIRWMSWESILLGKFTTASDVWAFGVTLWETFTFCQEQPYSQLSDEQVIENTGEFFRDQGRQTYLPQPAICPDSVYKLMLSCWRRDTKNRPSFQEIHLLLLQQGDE
Procedure, shortened: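 KINOMEscan competition binding panel of about 456 kinases, compound tested at 1 μM. Activity is given as % of control = [(test signal − positive control signal)/(negative control signal − positive control signal)] × 100.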

[2] = Dissociation constant, pKa of the compound; type: physicochemical
[3] = Tmax in nude rat xenografted with human Calu6 cells harboring KRAS Q61K mutant at 150 mg/kg, po administered daily for 18 days starting from day 13 post tumor implantation and measured on day 31; type: ADME, organism-based; settings: in vivo
Procedure, shortened: (§1)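 Calu-6 xenograft nude rats were dosed orally once daily at 15, 35, 75 or 150 mg/kg from day 13 after implantation to day 31. Plasma was collected after the last dose on day 31, drug concentrations were measured, and PK parameters including AUC were calculated for each dose.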

[4] = biological target: Platelet-derived growth factor receptor beta (Homo sapiens, UniProt P09619); test: Binding affinity to wild-type human partial length PDGFRB (V582 to Y1009 residues) expressed in bacterial expression system by Kinomescan method
Calu-6 [5] = test: Antitumor activity against human Calu6 cells harboring KRAS Q61K mutant xenografted in nude rat assessed as tumor regression at 75 mg/kg, po administered daily for 18 days starting from day 13 post tumor implantation and measured on day 31 relative to control; type: functional
Procedure, shortened: (§2)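 Nude rats bearing Calu-6 (KRAS Q61K) human NSCLC xenografts received vehicle or drug p.o. daily at 15, 35, 75 or 150 mg/kg. Dosing began 13 days after tumor implantation and ran to day 31, i.e. 18 days of treatment. Tumor volumes were read out as %T/C or % regression versus vehicle on day 31. Body weight was also tracked.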

[6] = Oral bioavailability in mouse at 4 mg/kg; type: ADME, organism-based; settings: in vivo
[7] = Volume of distribution at steady state in rat at 2 mg/kg, iv or 4 mg/kg, po; type: ADME, organism-based; settings: in vivo, read-out: Vdss
[8] = Toxicity in human Calu6 cells harboring KRAS Q61K mutant xenografted nude rat assessed as change in body weight at 15 to 150 mg/kg, po administered daily for 18 days starting from day 13 post tumor implantation and measured during compound dosing; type: organism-based; settings: in vivo, 432 h
Procedure, shortened: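 Nude rats bearing Calu-6 (KRAS Q61K) NSCLC xenografts were dosed orally once daily with vehicle or 15, 35, 75 or 150 mg/kg. Dosing ran from day 13 after implantation until day 31. Body weight was tracked and expressed as percent change from initial for each treatment group versus the vehicle control.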

[9] = Distribution coefficient, log D of compound at pH 6.5; type: physicochemical; settings: octanol/water
[10] = biological target: Serine/threonine-protein kinase B-raf (Homo sapiens, UniProt P15056); test: Binding affinity to wild-type human partial length BRAF (S429 to E741 residues) expressed in mammalian expression system by Kinomescan method
[11] = Oral bioavailability in rat at 4 mg/kg; type: ADME, organism-based; settings: in vivo
Rattus norvegicus = test: In vivo inhibition of CRAF in nude rat xenografted with human Calu6 cells harboring KRAS Q61K mutant assessed as reduction in tumor MEK phosphorylation at 150 mg/kg, po administered as single dose measured after 24 hrs by sandwich ELISA relative to control; type: functional; settings: Calu-6, po
Procedure, shortened: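 Calu-6 (KRAS Q61K) xenograft-bearing nude rats were given a single oral dose of 15, 35, 75 or 150 mg/kg. Tumor and blood were sampled at 1, 4, 7, 24 and 48 h post-dose. Tumor pMEK was quantified by MSD immunoassay and expressed as percent pMEK. Free plasma exposure was determined in parallel.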

[12] = AUC (0 to 24 hrs) in nude rat xenografted with human Calu6 cells harboring KRAS Q61K mutant at 150 mg/kg, po administered daily for 18 days starting from day 13 post tumor implantation and measured on day 31; type: ADME, organism-based; design: dose 150 mg/kg, time < 24 hr, route oral; settings: in vivo
Procedure, shortened: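 Nude rats carrying Calu-6 (KRAS Q61K) NSCLC xenografts were dosed p.o. once daily at 15, 35, 75 or 150 mg/kg from day 13 to day 31 after implant. Plasma was collected after the last dose and drug concentration was measured. AUC and Cmax were calculated per dose on day 31.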

[13] = Protein binding in human plasma; type: ADME, cell-free; settings: read-out: PPB (converted)
[14] = Time of last measurable concentration in nude rat xenografted with human Calu6 cells harboring KRAS Q61K mutant at 150 mg/kg, po administered daily for 18 days starting from day 13 post tumor implantation and measured on day 31; type: ADME, organism-based; settings: in vivo, 432 h; procedure, shortened: as §1
Calu-6 [15] = test: Antitumor activity against human Calu6 cells harboring KRAS Q61K mutant xenografted in nude rat assessed as tumor growth at 35 mg/kg, po administered daily for 18 days starting from day 13 post tumor implantation and measured on day 31 relative to control; type: functional; procedure, shortened: as §2
[16] = Tmax in nude rat xenografted with human Calu6 cells harboring KRAS Q61K mutant at 15 mg/kg, po administered daily for 18 days starting from day 13 post tumor implantation and measured on day 31; type: ADME, organism-based; settings: in vivo; procedure, shortened: as §1

Chain of Serine/threonine-protein kinase B-raf (P15056 whole entry, the tested form may be a part): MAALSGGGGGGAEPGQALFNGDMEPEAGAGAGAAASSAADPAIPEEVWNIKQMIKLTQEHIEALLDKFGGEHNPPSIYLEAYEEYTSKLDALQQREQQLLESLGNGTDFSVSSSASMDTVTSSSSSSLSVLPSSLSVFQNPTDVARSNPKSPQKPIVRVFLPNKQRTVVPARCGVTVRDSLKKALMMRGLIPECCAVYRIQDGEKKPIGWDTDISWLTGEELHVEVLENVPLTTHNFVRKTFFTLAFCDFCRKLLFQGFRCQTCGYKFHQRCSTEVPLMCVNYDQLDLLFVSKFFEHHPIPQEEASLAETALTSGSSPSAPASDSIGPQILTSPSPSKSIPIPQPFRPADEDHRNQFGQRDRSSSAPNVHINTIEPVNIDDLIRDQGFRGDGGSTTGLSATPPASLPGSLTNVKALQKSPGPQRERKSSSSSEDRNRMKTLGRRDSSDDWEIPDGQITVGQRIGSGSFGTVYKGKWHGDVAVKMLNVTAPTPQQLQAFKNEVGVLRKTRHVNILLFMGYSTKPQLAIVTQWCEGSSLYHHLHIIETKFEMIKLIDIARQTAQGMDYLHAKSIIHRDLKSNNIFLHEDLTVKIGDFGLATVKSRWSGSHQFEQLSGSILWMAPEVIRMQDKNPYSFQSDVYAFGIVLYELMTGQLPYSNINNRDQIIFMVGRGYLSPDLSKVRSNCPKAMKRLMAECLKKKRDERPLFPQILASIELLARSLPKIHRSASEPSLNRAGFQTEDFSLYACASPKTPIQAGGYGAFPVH
Chain of Platelet-derived growth factor receptor beta (P09619 whole entry, the tested form may be a part): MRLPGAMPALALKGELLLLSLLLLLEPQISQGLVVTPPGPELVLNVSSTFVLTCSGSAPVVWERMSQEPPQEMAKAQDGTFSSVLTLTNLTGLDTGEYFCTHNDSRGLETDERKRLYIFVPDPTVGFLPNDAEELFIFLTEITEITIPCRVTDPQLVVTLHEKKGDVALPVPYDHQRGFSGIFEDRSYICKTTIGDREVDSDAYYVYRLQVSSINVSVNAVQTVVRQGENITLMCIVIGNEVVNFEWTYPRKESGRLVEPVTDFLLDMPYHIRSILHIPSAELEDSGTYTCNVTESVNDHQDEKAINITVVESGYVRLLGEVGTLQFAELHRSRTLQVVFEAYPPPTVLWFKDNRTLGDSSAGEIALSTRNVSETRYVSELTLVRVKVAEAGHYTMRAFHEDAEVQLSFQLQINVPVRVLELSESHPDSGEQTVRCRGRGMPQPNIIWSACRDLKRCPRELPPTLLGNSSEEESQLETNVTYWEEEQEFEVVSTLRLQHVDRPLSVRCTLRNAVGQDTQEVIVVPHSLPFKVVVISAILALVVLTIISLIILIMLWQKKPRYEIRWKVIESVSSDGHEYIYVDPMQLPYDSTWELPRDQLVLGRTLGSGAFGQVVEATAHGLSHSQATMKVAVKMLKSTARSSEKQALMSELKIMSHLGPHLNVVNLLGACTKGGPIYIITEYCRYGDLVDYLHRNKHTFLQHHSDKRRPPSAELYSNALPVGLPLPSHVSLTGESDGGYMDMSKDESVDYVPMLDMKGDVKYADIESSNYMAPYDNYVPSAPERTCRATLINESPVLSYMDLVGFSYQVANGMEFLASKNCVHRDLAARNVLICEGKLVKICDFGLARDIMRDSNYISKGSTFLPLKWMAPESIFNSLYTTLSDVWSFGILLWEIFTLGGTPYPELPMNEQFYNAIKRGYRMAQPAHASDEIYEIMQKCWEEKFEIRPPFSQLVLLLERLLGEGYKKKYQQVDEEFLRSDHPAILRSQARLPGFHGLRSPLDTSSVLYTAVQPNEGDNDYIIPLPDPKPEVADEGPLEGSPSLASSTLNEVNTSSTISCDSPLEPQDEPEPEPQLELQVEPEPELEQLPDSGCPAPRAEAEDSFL

In the case of `Cc1ccc(NC(=O)c2ccnc(C(F)(F)F)c2)cc1-c1cc(OCCO)nc(N2CCOCC2)c1` [NAPORAFENIB], the Activity [1] is reported as 84%, the pKa [2] is reported as 3.86 and the Tmax [3] is reported as 5.5 h. For the same molecule, the Kd [4] was 14 nM, the Activity (Calu-6 [5]) was 21% and the bioavailability [6] was 65%. For the same molecule, the Vd [7] was 5.4 L/kg, the Activity [8] was “Non-Toxic” and the logD [9] was > 4. It also gave a Kd [10] of 1.3 nM, a bioavailability [11] of 38% and an inhibition in vivo at 150 mg/kg (Rattus norvegicus) of 70%. It also gave an AUC at 24 h [12] of 217 µM·h, a fraction unbound [13] of 0.02 and a Tlast [14] of 24 h. For the same molecule, the T/C (Calu-6 [15]) was 9% and the Tmax [16] was 3 h.
